In ChEMBL document CHEMBL1255256, “Bobel-24 activity against Cryptosporidium parvum in cell culture and in a SCID mouse model” (Antimicrob Agents Chemother, 2008):
Active and inactive are the calls of the source. The rule behind the calls is not given here.

Assays:
[1] = tested on: Cryptosporidium parvum; test: Antiparasitic activity against Cryptosporidium parvum infected into human HCT-8 cells assessed as growth inhibition at 22 uM after 48 hrs; assay type: functional; conditions: HCT-8, 48 h, read-out: GI
Method in brief: (§1)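 HCT-8 monolayers inoculated with 8 × 10^5 oocysts/ml, then incubated with 90, 45 or 22 μM compound (DMSO stock diluted in PBS). Fixed cultures stained with rhodamine-C3C3 mAb; developmental stages (meronts, gamonts) counted per field over 30 fields, mean of four replicate wells ± SD; percent growth inhibition versus medium and inhibition score (0–4).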

[2] = tested on: Cryptosporidium parvum; test: Antimicrobial activity against Cryptosporidium parvum infected in SCID mouse assessed as decrease in oocyst shedding at 125 mg/kg/day, po for 2 weeks and measured every 3 days during treatment; assay type: functional, organism-based
Method in brief: (§2)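 Female C.B-17 SCID mice, 7 weeks old, infected orally with 1 × 10^7 oocysts in PBS; chronic infection allowed for 25 days. Compound suspended with polyvinylpyrrolidone, given orally at 250 (n=10) or 125 (n=10) mg/kg/day for 2 weeks; controls were PVP in water and untreated mice. Oocysts per 50 μl concentrated feces counted by IIF every 3 days; ANOVA with LSD.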

[3] = tested on: Cryptosporidium parvum; test: Antimicrobial activity against Cryptosporidium parvum infected in HCT8 cells assessed as growth inhibition rate at 22 to 90 uM after 48 hrs; assay type: functional, organism-based; conditions: HCT-8; method in brief: as §1
[4] = tested on: Cryptosporidium parvum; test: Antiparasitic activity against Cryptosporidium parvum sprozoites assessed as growth inhibition at 90 uM after 48 hrs; assay type: functional; conditions: read-out: GI
Method in brief: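 Excysted sporozoite suspension incubated with 90 μM compound at 37°C for 30 min, then used to infect confluent HCT-8 monolayers. Developmental stages counted after rhodamine-C3C3 mAb staining, 30 fields/well, four replicate wells; percent inhibition versus medium control and inhibition score.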

[5] = tested on: Cryptosporidium parvum; test: Antimicrobial activity against Cryptosporidium parvum infected in SCID mouse assessed as decrease in oocyst shedding at 250 mg/kg/day, po for 2 weeks and measured 3 to 7 days after treatment; assay type: functional, organism-based; method in brief: as §2
[6] = tested on: Cryptosporidium parvum; test: Antimicrobial activity against Cryptosporidium parvum DE infected in HCT8 cells assessed as growth inhibition at 90 uM after 24 hrs; assay type: functional; conditions: HCT-8, 24 h, read-out: GI
Method in brief: (§3)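 Confluent HCT-8 monolayers inoculated with 8 × 10^5 excysted oocysts/ml, then infected cells treated with 90 μM compound (DMSO stock diluted in PBS) at 37°C in 5% CO2 (24 h per table footnote; 48 h per text). Fixed cells stained with rhodamine-labeled C3C3 mAb; meronts and gamonts counted in 30 fields/well, four replicate wells; percent inhibition and inhibition score versus medium control.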

[7] = tested on: Cryptosporidium parvum; test: Antiparasitic activity against Cryptosporidium parvum infected into human HCT-8 cells assessed as growth inhibition at 45 uM after 48 hrs; assay type: functional; conditions: HCT-8, 48 h, read-out: GI; method in brief: as §1
[8] = tested on: Cryptosporidium parvum; test: Antimicrobial activity against Cryptosporidium parvum infected in SCID mouse assessed as decrease in oocyst shedding at 125 mg/kg/day, po for 2 weeks and measured 3 to 7 days after treatment; assay type: functional, organism-based; method in brief: as §2
[9] = tested on: Cryptosporidium parvum; test: Antimicrobial activity against Cryptosporidium parvum infected in HCT8 cells assessed as decrease in parasite count at 22 to 90 uM after 48 hrs; assay type: functional, organism-based; conditions: HCT-8; method in brief: as §1
[10] = tested on: Cryptosporidium parvum; test: Antimicrobial activity against Cryptosporidium parvum infected in HCT8 cells assessed as growth inhibition at 90 uM pretreated for 30 min before infection measured after 48 hrs; assay type: functional; conditions: HCT-8, read-out: GI
Method in brief: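 HCT-8 cells preincubated with 90 μM compound at 37°C for 30 min, then infected with excysted oocysts (8 × 10^5/ml). Meronts and gamonts counted after rhodamine-C3C3 mAb staining, 30 fields/well, four replicate wells; percent inhibition versus medium control and inhibition score.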

[11] = tested on: Cryptosporidium parvum; test: Antiparasitic activity against Cryptosporidium parvum infected into human HCT-8 cells assessed as growth inhibition at 90 uM after 48 hrs; assay type: functional; conditions: HCT-8, 48 h, read-out: GI; method in brief: as §3
[12] = tested on: HCT-8; test: Cytotoxicity against human HCT8 cells assessed as cell viability by MTT assay; assay type: cell-based
Method in brief: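 HCT-8 cells exposed to compound and viability measured by MTT assay as percent viable cells.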

Structure (SMILES): Oc1c(I)cc(I)cc1I
- inhibition of growth at 22 µM [1]: 50.1%
- Activity [2]: Active
- Activity [3]: Dose-dependent effect
- inhibition of growth at 90 µM [4]: 27.8%
- Activity [5]: inactive
- inhibition of growth at 90 µM [6]: 99.6%
- inhibition of growth at 45 µM [7]: 92.5%
- Activity [8]: inactive
- Activity [9]: Dose-dependent effect
- inhibition of growth at 90 µM [10]: 36%
- inhibition of growth at 90 µM [11]: 96.5%
- Activity [12]: Non-toxic
